Published values pooled from the literature.
Protocols differ between the studies behind these lines.
Observed: cell growth or viability

Compound | cell line | assay | conditions | IC50
COc1c(Cl)cccc1Nc1c(-c2ccncc2OC[C@@H]2COCCO2)[nH]c2c1C(=O)NCC2 | HCC1419 | ATP luminescence |  | 0.0064 µM
COc1cccc2c1C(=O)c1c(O)c3c(c(O)c1C2=O)C[C@@](O)(C(=O)CO)C[C@@H]3O[C@H]1C[C@H](N)[C@H](O)[C@H](C)O1 | MOLT-3 | XTT | 75 h | 0.046 µM
COc1cccc2c1C(=O)c1c(O)c3c(c(O)c1C2=O)C[C@@](O)(C(=O)CO)C[C@@H]3O[C@H]1C[C@H](N)[C@H](O)[C@H](C)O1 | CAL-51 | ATP luminescence | 72 h | 0.12 µM
COc1cc(N=C2C(=O)Nc3ccccc32)cc(OC)c1 | L02 | MTT | 48 h | > 100 µM
C(=N\Nc1cc(N/N=C/c2cccc3cccnc23)nc(-c2ccccc2)n1)/c1cccc2cccnc12 | L02 | MTT | 48 h | > 100 µM
C=C[C@]1(C)C=C2CC[C@H]3C(C)(C)CCC[C@]3(C)[C@H]2CC1 | MOLT-3 | XTT | 75 h | 125 µM
O=C(NO)c1ccc(Cn2cnc3c(Nc4ccc(F)c(Cl)c4)ncnc32)cc1 | NALM-6 | MTT | 72 h | 2.02 µM
CN(C)C(=O)c1cc2cnc(Nc3ccc(-c4ccc5c(=O)cc(N6CCOCC6)oc5c4)cc3)nc2n1C1CCCC1 | Hs68 | ATP luminescence | 72 h | 1.15 µM
Cc1cccc(N=C2C(=O)N(Cc3ccc(Br)cc3)c3ccccc32)c1 | L02 | MTT | 48 h | 26 µM
Nc1ccccc1NC(=O)c1ccc(Cn2cnc3c(Nc4ccc(Br)cc4F)ncnc32)cc1 | NALM-6 | MTT | 72 h | 1.54 µM
COc1cc([C@@H]2c3cc4c(cc3[C@@H](O[C@@H]3O[C@@H]5CO[C@@H](C)O[C@H]5[C@H](O)[C@H]3O)[C@H]3COC(=O)[C@H]23)OCO4)cc(OC)c1O | MOLT-3 | XTT |  | 0.061 µM
C=CCN1C(=O)C(=Nc2cccc(C)c2)c2ccccc21 | L02 | MTT | 48 h | 14.1 µM
CC(C)(C)c1cnc(CSc2cnc(NC(=O)C3CCN(C(=O)CCCCCCCN4Cc5cc6c(cc5C4)C(=O)N(C4CCC(=O)NC4=O)C6=O)CC3)s2)o1 (stereo not drawn) | NALM-6 | MTT |  | 0.0234 µM
CCc1ccc(N=C2C(=O)N(Cc3ccccc3)c3ccccc32)cc1 | L02 | MTT | 48 h | 86.7 µM
Cc1ncsc1-c1ccc(CNC(=O)[C@@H]2C[C@@H](O)CN2C(=O)[C@@H](NC(=O)C2(F)CC2)C(C)(C)C)c(OCCOc2ccc(CN3CCN(c4cc(-c5ccccc5O)nnc4N)CC3)cc2)c1 | NCI-H1944 | ATP luminescence | 7 days | 0.169 µM
COc1ccc(Nc2ncnc3c2ncn3Cc2ccc(C(=O)Nc3ccccc3N)cc2)cc1 | NALM-6 | MTT | 72 h | 7.81 µM
O=C1C(=Nc2ccc(Cl)cc2Br)c2ccccc2N1Cc1ccc(Br)cc1 | L02 | MTT | 48 h | 7.75 µM
COc1cc([C@@H]2c3cc4c(cc3[C@@H](O[C@@H]3O[C@@H]5CO[C@@H](C)O[C@H]5[C@H](O)[C@H]3O)[C@H]3COC(=O)[C@H]23)OCO4)cc(OC)c1O | MOLT-3 | XTT | 75 h | 0.078 µM
CC(C)c1cccc(C(C)C)c1N=C1C(=O)N(Cc2ccccc2)c2ccccc21 | L02 | MTT | 48 h | 59 µM
CCOc1cc2ncc(C#N)c(Nc3ccc(OCc4ccccn4)c(Cl)c3)c2cc1NC(=O)/C=C/CN(C)C | HCC1419 | ATP luminescence |  | 0.014 µM
Cc1ncsc1-c1ccc([C@H](C)NC(=O)[C@@H]2C[C@@H](O)CN2C(=O)[C@@H](NC(=O)CN2CCN(c3cc(-c4ccccc4O)nnc3N)CC2)C(C)(C)C)cc1 | NCI-H1944 | ATP luminescence | 7 days | 0.215 µM
O=C(NO)c1ccc(Cn2cnc3c(Nc4cccc([N+](=O)[O-])c4)ncnc32)cc1 | NALM-6 | MTT | 72 h | 1.9 µM
CC(C)c1cccc(C(C)C)c1N=C1C(=O)N(Cc2cccc(Cl)c2)c2ccccc21 | L02 | MTT | 48 h | 72.5 µM
C(=N\Nc1cc(N/N=C/c2cccc3cccnc23)ncn1)/c1cccc2cccnc12 | L02 | MTT | 48 h | 31.6 µM
